Target: T1, Amine oxidase [flavin-containing] A (Homo sapiens, UniProt P21397)
T1 sequence (P21397 whole entry): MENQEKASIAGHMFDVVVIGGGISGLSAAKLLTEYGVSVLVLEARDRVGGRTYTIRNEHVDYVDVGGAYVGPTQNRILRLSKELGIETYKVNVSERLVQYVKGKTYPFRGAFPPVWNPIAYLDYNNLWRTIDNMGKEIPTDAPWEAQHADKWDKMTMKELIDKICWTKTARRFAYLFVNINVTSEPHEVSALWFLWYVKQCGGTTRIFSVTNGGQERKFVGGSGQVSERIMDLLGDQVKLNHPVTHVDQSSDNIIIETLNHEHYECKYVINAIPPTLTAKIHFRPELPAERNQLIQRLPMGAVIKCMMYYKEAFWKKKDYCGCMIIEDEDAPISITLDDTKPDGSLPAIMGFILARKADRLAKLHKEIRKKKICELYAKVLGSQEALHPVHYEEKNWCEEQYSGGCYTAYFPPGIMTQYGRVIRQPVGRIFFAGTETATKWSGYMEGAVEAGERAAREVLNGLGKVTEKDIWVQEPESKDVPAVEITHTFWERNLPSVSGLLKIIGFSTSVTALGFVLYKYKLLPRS
Test: Inhibition of recombinant human MAO-A using kynuramine as substrate after 20 mins by fluorescence assay

Structure (SMILES)	IC50
CC1CCC(=NNc2nc(-c3cccc([N+](=O)[O-])c3)cs2)CC1 (stereo not given)	4.25 µM
CC(C)=NNc1nc(-c2cccc([N+](=O)[O-])c2)cs1	1.07 µM
CCCC/C(CC)=N\Nc1nc(-c2cccc([N+](=O)[O-])c2)cs1	6.03 µM
O=[N+]([O-])c1cccc(-c2csc(NN=C3CCCCC3)n2)c1	2.56 µM
C=CCC/C(C)=N\Nc1nc(-c2cccc([N+](=O)[O-])c2)cs1	3.99 µM
O=[N+]([O-])c1cccc(-c2csc(NN=C3CCCC3)n2)c1	3.46 µM
CC/C(C)=N\Nc1nc(-c2cccc([N+](=O)[O-])c2)cs1	20.5 µM
O=[N+]([O-])c1cccc(-c2csc(NN=C3CCCCCC3)n2)c1	1.59 µM

Target: T2, Amine oxidase [flavin-containing] B (Homo sapiens, UniProt P27338)
T2 sequence (P27338 whole entry): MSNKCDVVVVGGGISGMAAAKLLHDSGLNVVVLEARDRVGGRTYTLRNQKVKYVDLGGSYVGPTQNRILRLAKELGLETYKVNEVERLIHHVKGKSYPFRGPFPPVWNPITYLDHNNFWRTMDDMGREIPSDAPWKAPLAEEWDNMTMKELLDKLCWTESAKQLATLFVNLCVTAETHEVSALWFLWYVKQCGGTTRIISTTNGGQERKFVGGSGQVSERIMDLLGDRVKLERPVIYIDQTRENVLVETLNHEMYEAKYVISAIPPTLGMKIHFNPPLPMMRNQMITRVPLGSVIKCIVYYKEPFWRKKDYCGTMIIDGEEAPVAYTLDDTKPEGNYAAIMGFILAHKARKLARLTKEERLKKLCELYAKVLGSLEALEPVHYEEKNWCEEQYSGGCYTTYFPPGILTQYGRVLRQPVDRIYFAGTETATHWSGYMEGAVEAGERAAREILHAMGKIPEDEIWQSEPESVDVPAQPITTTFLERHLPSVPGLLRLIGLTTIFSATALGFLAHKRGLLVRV

Structure (SMILES)	IC50
CC1CCC(=NNc2nc(-c3cccc([N+](=O)[O-])c3)cs2)CC1 (stereo not given)	0.237 µM
CC(C)=NNc1nc(-c2cccc([N+](=O)[O-])c2)cs1	0.716 µM
CCCC/C(CC)=N\Nc1nc(-c2cccc([N+](=O)[O-])c2)cs1	0.182 µM
O=[N+]([O-])c1cccc(-c2csc(NN=C3CCCCC3)n2)c1	0.047 µM
C=CCC/C(C)=N\Nc1nc(-c2cccc([N+](=O)[O-])c2)cs1	0.101 µM
O=[N+]([O-])c1cccc(-c2csc(NN=C3CCCC3)n2)c1	0.095 µM
CC/C(C)=N\Nc1nc(-c2cccc([N+](=O)[O-])c2)cs1	0.351 µM
O=[N+]([O-])c1cccc(-c2csc(NN=C3CCCCCC3)n2)c1	0.0086 µM

Target: Cholinesterase (Equus caballus) (UniProt P81908)
Sequence (P81908 whole entry): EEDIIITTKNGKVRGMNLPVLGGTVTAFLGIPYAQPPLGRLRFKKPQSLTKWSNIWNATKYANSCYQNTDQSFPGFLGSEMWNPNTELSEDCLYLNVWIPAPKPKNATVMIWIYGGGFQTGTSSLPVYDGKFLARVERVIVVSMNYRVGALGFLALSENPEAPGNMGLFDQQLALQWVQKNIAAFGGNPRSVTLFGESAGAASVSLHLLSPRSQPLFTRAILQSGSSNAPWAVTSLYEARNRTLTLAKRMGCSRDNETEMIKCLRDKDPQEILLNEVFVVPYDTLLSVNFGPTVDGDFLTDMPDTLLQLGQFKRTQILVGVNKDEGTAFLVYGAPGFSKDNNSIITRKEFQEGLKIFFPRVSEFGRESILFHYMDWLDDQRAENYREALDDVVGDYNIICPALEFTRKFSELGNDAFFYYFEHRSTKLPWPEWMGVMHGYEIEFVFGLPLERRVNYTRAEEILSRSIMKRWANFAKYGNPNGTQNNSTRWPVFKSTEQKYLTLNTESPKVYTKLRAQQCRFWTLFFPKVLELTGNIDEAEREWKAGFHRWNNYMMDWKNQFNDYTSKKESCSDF
Test: Inhibition of horse serum BuChE at 3 uM using butyrylthiocholine iodide as substrate preincubated for 15 mins followed by substrate addition measured after 10 mins by spectrophotometry based-Ellman's method

Structure (SMILES)	inhibition
COc1ccc2c3c1O[C@H]1C[C@@H](O)C=C[C@@]31CCN(C)C2	13.6%
CC1CCC(=NNc2nc(-c3cccc([N+](=O)[O-])c3)cs2)CC1 (stereo not given)	4.87%
CC(C)=NNc1nc(-c2cccc([N+](=O)[O-])c2)cs1	12.8%
CCCC/C(CC)=N\Nc1nc(-c2cccc([N+](=O)[O-])c2)cs1	10%
O=[N+]([O-])c1cccc(-c2csc(NN=C3CCCCC3)n2)c1	8.41%
C=CCC/C(C)=N\Nc1nc(-c2cccc([N+](=O)[O-])c2)cs1	6.35%
O=[N+]([O-])c1cccc(-c2csc(NN=C3CCCC3)n2)c1	12.4%
CC/C(C)=N\Nc1nc(-c2cccc([N+](=O)[O-])c2)cs1	12.1%
O=[N+]([O-])c1cccc(-c2csc(NN=C3CCCCCC3)n2)c1	7.11%

System: not listed separately
Test: Antioxidant activity assessed as total antioxidant capacity after 90 mins by phosphomolybdenum method
Assay type: functional
Summary of the method: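 Sample combined with reagent of 0.6 M sulphuric acid, 28 mM sodium phosphate and 4 mM ammonium molybdate; heated 90 min at 95 °C, absorbance at 695 nm. EC50 = concentration giving absorbance 0.5; trolox as reference.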

Structure (SMILES)	EC50
Cc1c(C)c2c(c(C)c1O)CCC(C)(C(=O)O)O2 (stereo not given) [TROLOX]	1130 µM
CC1CCC(=NNc2nc(-c3cccc([N+](=O)[O-])c3)cs2)CC1 (stereo not given)	1130 µM
CC(C)=NNc1nc(-c2cccc([N+](=O)[O-])c2)cs1	1750 µM
CCCC/C(CC)=N\Nc1nc(-c2cccc([N+](=O)[O-])c2)cs1	1560 µM
O=[N+]([O-])c1cccc(-c2csc(NN=C3CCCCC3)n2)c1	1430 µM
C=CCC/C(C)=N\Nc1nc(-c2cccc([N+](=O)[O-])c2)cs1	1150 µM
O=[N+]([O-])c1cccc(-c2csc(NN=C3CCCC3)n2)c1	1340 µM
CC/C(C)=N\Nc1nc(-c2cccc([N+](=O)[O-])c2)cs1	1650 µM
O=[N+]([O-])c1cccc(-c2csc(NN=C3CCCCCC3)n2)c1	1230 µM

System: not listed separately
Test: Antioxidant activity assessed as ferric ion reducing activity using Fe3+-TPTZ after 30 mins by FRAP assay
Assay type: functional
Summary of the method: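 FRAP reagent: acetate buffer (0.3 M, pH 3.6), TPTZ (10 mM) in 40 mM HCl and FeCl3 (20 mM), 10:1:1 v/v/v. Sample added, 30 min at room temperature, absorbance at 593 nm. Expressed as EC50.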

Structure (SMILES)	EC50
Cc1c(C)c2c(c(C)c1O)CCC(C)(C(=O)O)O2 (stereo not given) [TROLOX]	160 µM
CC1CCC(=NNc2nc(-c3cccc([N+](=O)[O-])c3)cs2)CC1 (stereo not given)	390 µM
CC(C)=NNc1nc(-c2cccc([N+](=O)[O-])c2)cs1	340 µM
CCCC/C(CC)=N\Nc1nc(-c2cccc([N+](=O)[O-])c2)cs1	410 µM
O=[N+]([O-])c1cccc(-c2csc(NN=C3CCCCC3)n2)c1	330 µM
C=CCC/C(C)=N\Nc1nc(-c2cccc([N+](=O)[O-])c2)cs1	330 µM
O=[N+]([O-])c1cccc(-c2csc(NN=C3CCCC3)n2)c1	400 µM
CC/C(C)=N\Nc1nc(-c2cccc([N+](=O)[O-])c2)cs1	420 µM
O=[N+]([O-])c1cccc(-c2csc(NN=C3CCCCCC3)n2)c1	420 µM

System: not listed separately
Test: Antioxidant activity assessed as cupric ion reducing activity after 30 mins by CUPRAC assay
Assay type: functional
Summary of the method: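 Sample mixed with CuCl2 (10 mM), neocuproine (7.5 mM) and NH4Ac buffer (1 M, pH 7.0) stock reagents; blank lacks CuCl2. Absorbance at 450 nm after 30 min at room temperature, blank subtracted. Expressed as EC50.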

Structure (SMILES)	EC50
Cc1c(C)c2c(c(C)c1O)CCC(C)(C(=O)O)O2 (stereo not given) [TROLOX]	240 µM
CC1CCC(=NNc2nc(-c3cccc([N+](=O)[O-])c3)cs2)CC1 (stereo not given)	390 µM
CC(C)=NNc1nc(-c2cccc([N+](=O)[O-])c2)cs1	510 µM
CCCC/C(CC)=N\Nc1nc(-c2cccc([N+](=O)[O-])c2)cs1	550 µM
O=[N+]([O-])c1cccc(-c2csc(NN=C3CCCCC3)n2)c1	320 µM
C=CCC/C(C)=N\Nc1nc(-c2cccc([N+](=O)[O-])c2)cs1	460 µM
O=[N+]([O-])c1cccc(-c2csc(NN=C3CCCC3)n2)c1	510 µM
CC/C(C)=N\Nc1nc(-c2cccc([N+](=O)[O-])c2)cs1	580 µM
O=[N+]([O-])c1cccc(-c2csc(NN=C3CCCCCC3)n2)c1	410 µM

System: not listed separately
Test: Antioxidant activity assessed as DPPH radical scavenging activity after 30 mins
Assay type: functional
Summary of the method: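 Sample added to 0.004% DPPH in methanol, kept 30 min in the dark at room temperature, absorbance read at 517 nm. IC50 taken as the concentration scavenging 50% of DPPH radicals; trolox as reference.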

Structure (SMILES)	IC50
Cc1c(C)c2c(c(C)c1O)CCC(C)(C(=O)O)O2 (stereo not given) [TROLOX]	400 µM
CC1CCC(=NNc2nc(-c3cccc([N+](=O)[O-])c3)cs2)CC1 (stereo not given)	1180 µM
CC(C)=NNc1nc(-c2cccc([N+](=O)[O-])c2)cs1	1160 µM
CCCC/C(CC)=N\Nc1nc(-c2cccc([N+](=O)[O-])c2)cs1	1260 µM
O=[N+]([O-])c1cccc(-c2csc(NN=C3CCCCC3)n2)c1	1200 µM
C=CCC/C(C)=N\Nc1nc(-c2cccc([N+](=O)[O-])c2)cs1	1210 µM
O=[N+]([O-])c1cccc(-c2csc(NN=C3CCCC3)n2)c1	1180 µM
CC/C(C)=N\Nc1nc(-c2cccc([N+](=O)[O-])c2)cs1	1180 µM
O=[N+]([O-])c1cccc(-c2csc(NN=C3CCCCCC3)n2)c1	1220 µM

System: not listed separately
Test: Antioxidant activity assessed as ABTS radical scavenging activity measured after 12 to 16 hrs
Assay type: functional
Summary of the method: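 ABTS radical cation generated from 7 mM ABTS with 2.45 mM potassium persulphate, 12-16 h dark at room temperature, then diluted with methanol to A734 0.700 ± 0.02. Sample mixed with ABTS solution, 30 min at room temperature, absorbance read at 734 nm. IC50 = concentration scavenging 50% of radicals; trolox reference.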

Structure (SMILES)	IC50
Cc1c(C)c2c(c(C)c1O)CCC(C)(C(=O)O)O2 (stereo not given) [TROLOX]	660 µM
CC1CCC(=NNc2nc(-c3cccc([N+](=O)[O-])c3)cs2)CC1 (stereo not given)	1090 µM
CC(C)=NNc1nc(-c2cccc([N+](=O)[O-])c2)cs1	1070 µM
CCCC/C(CC)=N\Nc1nc(-c2cccc([N+](=O)[O-])c2)cs1	1040 µM
O=[N+]([O-])c1cccc(-c2csc(NN=C3CCCCC3)n2)c1	1100 µM
C=CCC/C(C)=N\Nc1nc(-c2cccc([N+](=O)[O-])c2)cs1	1040 µM
O=[N+]([O-])c1cccc(-c2csc(NN=C3CCCC3)n2)c1	1100 µM
CC/C(C)=N\Nc1nc(-c2cccc([N+](=O)[O-])c2)cs1	1040 µM
O=[N+]([O-])c1cccc(-c2csc(NN=C3CCCCCC3)n2)c1	1070 µM
